Screens: PubChem, several laboratories
PfHsp90 yeast 2: growth inhibition of yeast expressing Plasmodium Hsp90; S. cerevisiae expressing PfHsp90, BacTiter-Glo ATP, 48 h; yeast lacking PDR1 and PDR3 efflux regulators; inhibition, % at 9.4 µM; 0.32% of 310,000 active;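 active means every replicate shows inhibition above about 80%, whatever the replicate mean, limit read from the data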;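 further: 0% = DMSO neutral controls and 100% = 20 µM radicicol positive controls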
Rtt109 HAT inh: C. albicans Rtt109 histone acetyltransferase inhibition | 0.16% of 330,000 active | Q5AAJ8 | inhibition, % at 34.9 µM | purified Rtt109/Vps75, ThioGlo CoA-SH fluorescence, 4 h;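 active means inhibition of at least 50% in every replicate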
Target sequence (Q5AAJ8 whole entry, looked up): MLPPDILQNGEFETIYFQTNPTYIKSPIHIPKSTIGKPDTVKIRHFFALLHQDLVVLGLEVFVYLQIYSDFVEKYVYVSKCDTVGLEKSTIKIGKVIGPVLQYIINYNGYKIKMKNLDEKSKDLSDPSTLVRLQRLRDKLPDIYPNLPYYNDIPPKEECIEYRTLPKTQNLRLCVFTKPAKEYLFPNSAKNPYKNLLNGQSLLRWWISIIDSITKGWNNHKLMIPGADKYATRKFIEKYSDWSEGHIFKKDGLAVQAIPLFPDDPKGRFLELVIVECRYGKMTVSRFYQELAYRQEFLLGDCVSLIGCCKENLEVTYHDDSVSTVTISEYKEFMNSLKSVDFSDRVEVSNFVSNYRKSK
PAX8 reporter: lowers PAX8-driven luciferase in RMG-I cells | RMG-I TPO-luciferase reporter, SteadyGlo, 24 h | inhibition, % at 12.6 µM | 1.2% of 360,000 active | AID 652154;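 active means mean replicate inhibition at least 60% with every replicate also reaching 60%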;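 further: luciferase light reporting Pax8 driven TPO promoter activity; plate controls were median of neutral control wells for no effect and mitoxantrone controls for full effect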
Arrestin-AP2 inh: inhibitors of human beta-arrestin and AP2 interaction; FITC-arrestin peptide / GST-AP2 beads, flow cytometry; AP2 beta2 appendage carries R879A mutation; inhibition, % at 10 µM; 0.31% of 340,000 active;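 active means inhibition above a set limit, near 3 SD of compounds lacking own fluorescence, cut at about 54% in these data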;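 further: plate controls were DMSO wells for no effect and 5 µM unlabelled arrestin peptide for full effect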
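System: GST-AP2 R879A glutathione beads; medium: PBS, Tween 20 0.05%, BSA 0.1%; reagent: fluorescein-tagged arrestin peptide at 50 nM final; schedule: pre-incubation 12 min, peptide binding 1 h, room temperature; detection: flow cytometry, FL1 (488/535 nm); read-out: inhibition as reduced fluorescein signal on beads, percent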
HIV Env fusion: blocks HIV Env-driven cell-cell fusion; HeLa-JRFL Env/CEM21 cell fusion, luciferase; inhibition, % at 12.3 µM; 1.1% of 360,000 active;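 active means mean replicate inhibition score of at least 50 and every replicate individually at or above 50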;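 further: 0% = plate neutral controls and 100% = maraviroc near 300 nM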
Glyco luc inh: N-linked glycosylation inhibition. D54 ERlucT glycosylation luciferase reporter, 24 h; percent of 100 nM tunicamycin response. reporter increase, % at 12.5 µM. 0.23% of 360,000 active;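 active means mean luciferase reporter signal, scaled so untreated is 0 and the glycosylation-blocking control 100, at or above a set limit in every replicate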;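 further: luciferase carries N-glycosylation sites so blocking glycosylation raises the light; 0% = median of neutral control wells and 100% = median of 100 nM tunicamycin wells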
* hit, by the source's call; [ ] = remark or other dose. This is a sample that favours compounds with a hit; in the whole collection about 2.3% have one here.

What do the screens show for `CS(=O)(=O)Nc1ccc2c(c1)[C@@H]1C[C@H](CC(=O)NCc3ccccc3)O[C@@H](CO)[C@@H]1O2`?
PAX8 reporter: -0.9; HIV Env fusion: 4.0[16.7 µM]

Results for C[C@@H]1CN([C@H](C)CO)C(=O)c2cc(NC(=O)CCCN(C)C)ccc2O[C@H]1CN(C)S(=O)(=O)c1ccc(F)cc1 ?
PAX8 reporter: -4.3

Results for OCCN=C1CCCc2c1[nH]c1ccc(Cl)cc21 ?
PfHsp90 yeast 2: -16.9; Rtt109 HAT inh: 16.4; PAX8 reporter: 30.9; Arrestin-AP2 inh: -16.9; HIV Env fusion: 67.3*; Glyco luc inh: -4.9

What do the screens show for `C[C@H](CO)N1C[C@H](C)[C@H](CN(C)C(=O)C2CC2)Oc2cc(-c3ccc(C(=O)N(C)C)cc3)ccc2S1(=O)=O`?
HIV Env fusion: -7.2[16.7 µM]

How did COCC(=O)N(C)C[C@@H]1Oc2cc(-c3ccncc3)ccc2S(=O)(=O)N([C@H](C)CO)C[C@H]1C do in these assays?
HIV Env fusion: 11.4[16.7 µM]

What do the screens show for `Cc1ccc(Cl)cc1N1CCN(C(=O)c2noc(C(C)C)c2[N+](=O)[O-])CC1`?
PfHsp90 yeast 2: 10.4; Rtt109 HAT inh: 5.9; PAX8 reporter: 118.9*; Arrestin-AP2 inh: 5.2; HIV Env fusion: 11.8; Glyco luc inh: 2.2

What do the screens show for `O=C(/C(=C/O)N=Nc1cccc(C(F)(F)F)c1)c1ccccc1`?
PfHsp90 yeast 2: 108.2*; Rtt109 HAT inh: 18.6; PAX8 reporter: 24.5; Arrestin-AP2 inh: 6.0; HIV Env fusion: 7.2; Glyco luc inh: 0.8

What do the screens show for `C[C@@H]1CCCCO[C@H](CN(C)Cc2ccc(C(F)(F)F)cc2)[C@H](C)CN([C@@H](C)CO)C(=O)c2cc(NC(=O)Nc3ccc(F)cc3)ccc2O1`?
PAX8 reporter: 91.3*; HIV Env fusion: 44.0[16.7 µM]

How did Cc1ccc(C)c(OCC(=O)Nc2c[nH]c(=O)[nH]c2=O)c1 do in these assays?
PfHsp90 yeast 2: -27.9; Rtt109 HAT inh: -9.0; PAX8 reporter: 4.9; Arrestin-AP2 inh: -0.2; HIV Env fusion: 57.3*; Glyco luc inh: 1.6

What do the screens show for `O=C(Nc1cccc(S(=O)(=O)NCc2ccco2)c1)c1cc(-c2ccc(F)cc2)nc2ccccc12`?
PfHsp90 yeast 2: -18.6; Rtt109 HAT inh: 0.3; PAX8 reporter: 9.8; Arrestin-AP2 inh: 5.7; HIV Env fusion: 17.6; Glyco luc inh: 4.3

How did CS(=O)(=O)Nc1ccc2c(c1)[C@@H]1C[C@H](CC(=O)NCc3ccc(-c4ccccc4)cc3)O[C@@H](CO)[C@@H]1O2 do in these assays?
PAX8 reporter: 26.2

Results for COC(=O)C[C@@H]1C[C@H]2c3cc(NC(=O)CN(C)C)ccc3O[C@H]2[C@@H](CO)O1 ?
PAX8 reporter: -43.1; HIV Env fusion: 8.8[16.7 µM]

How did CN(C)CCNc1ccc2ncn3c4ccc(O)cc4c(=O)c1c23 do in these assays?
PfHsp90 yeast 2: -0.5; Rtt109 HAT inh: 0.9; PAX8 reporter: 63.8*; Arrestin-AP2 inh: 3.8; HIV Env fusion: 50.2; Glyco luc inh: inconclusive

What do the screens show for `C[C@H](CO)N1C[C@H](C)[C@H](CN(C)Cc2ccc(C(F)(F)F)cc2)OCCCC[C@H](C)Oc2ccc(NC(=O)Nc3ccc(C(F)(F)F)cc3)cc2C1=O`?
PAX8 reporter: 15.3; HIV Env fusion: 65.7*[16.7 µM]

How did C=C1CCN([C@@H](Cc2ccccc2)C(=O)NCCC(C)C)S(=O)(=O)c2ccccc21 do in these assays?
Rtt109 HAT inh: 11.0; PAX8 reporter: -3.5; Arrestin-AP2 inh: 4.8; HIV Env fusion: 83.7*; Glyco luc inh: -4.5

What do the screens show for `Cc1c(C(=O)OCC(C)C)[nH]c2c1C(=O)CC(c1ccco1)C2` (centres undefined)?
PfHsp90 yeast 2: -3.4; Rtt109 HAT inh: 12.9; PAX8 reporter: 68.5*; Arrestin-AP2 inh: 4.5; HIV Env fusion: -74.5; Glyco luc inh: 15.1

How did C/C(=N\NC(=O)C(c1ccccc1)c1ccccc1)c1ccccn1 do in these assays?
PfHsp90 yeast 2: 2.0; Rtt109 HAT inh: -3.1; PAX8 reporter: 77.3*; Arrestin-AP2 inh: 9.2; HIV Env fusion: 11.9; Glyco luc inh: -16.8

Results for O=C(CCSc1nnc(-c2ccncc2)o1)Nc1cccc(Cl)c1 ?
Rtt109 HAT inh: -12.9; PAX8 reporter: -5.2; Arrestin-AP2 inh: 0.6; HIV Env fusion: -3.8; Glyco luc inh: 1.7

Results for CCCN(C)C[C@@H]1Oc2ncc(C#CCN(C)C)cc2C(=O)N([C@H](C)CO)C[C@@H]1C ?
HIV Env fusion: -3.0[16.7 µM]
